# Results: ChEMBL document CHEMBL3044956, “Nematicidal and antifungal activities of annonaceous acetogenins from Annona squamosa against various plant pathogens” (J Agric Food Chem, 2011)
# Activity calls are given as the source filed them. No cut-off for these calls is given here.
# Key:
# [1] = system: Bursaphelenchus xylophilus; assay: Nematicidal activity against second juvenile stage (J2) of Bursaphelenchus xylophilus assessed as mortality at >0.33 ug/ml after 2 days by microtiter plate assay method (Beneficial crop Pine); assay type: functional
# How it was run: (§1)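 Pine wood nematodes reared on B. cinerea mycelia on PDA for 7 days at 28 °C. J2s collected in 0.01% Triton X-100 water and tested in microtiter plates. Compounds in DMSO or MeOH, solvent ≤1%; solvent-only controls. Concentrations 0.004–1 μg/mL. Mortality Abbott-corrected; LC50 by probit. Two runs, three replicates each.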
# Meloidogyne incognita [2] = assay: Nematicidal activity against second juvenile stage (J2) of Meloidogyne incognita (root-knot nematode) assessed as mortality incubated in the dark at 28 degC after 1 day by light microscopy (benficial crop Tomato); assay type: functional; conditions: 24 h
# How it was run: (§2)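 M. incognita eggs taken from infected tomato roots with hypochlorite and J2s hatched in Baermann funnels at 28 °C. J2s from the first 3 days kept in 0.01% Tween 20 water and used within 24 h. About 100 J2s per well; stock added 1:100 in DMSO or MeOH (≤1%). Plates kept shaking in the dark at 28 °C, scored by microscope at 1, 2 and 3 days. Mortality Abbott-corrected. Two runs, three replicates each.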
# Meloidogyne incognita [3] = assay: Nematicidal activity against second juvenile stage (J2) of Meloidogyne incognita (root-knot nematode) assessed as mortality incubated in the dark at 28 degC after 2 days by light microscopy (benficial crop Tomato); assay type: functional; conditions: 48 h; how it was run: as §2
# Meloidogyne incognita [4] = assay: Nematicidal activity against second juvenile stage (J2) of Meloidogyne incognita (root-knot nematode) assessed as mortality incubated in the dark at 28 degC after 3 days by light microscopy (benficial crop Tomato); assay type: functional; conditions: 72 h; how it was run: as §2
# [5] = system: Bursaphelenchus xylophilus; assay: Nematicidal activity against second juvenile stage (J2) of Bursaphelenchus xylophilus assessed as mortality after 2 days by microtiter plate assay method (Beneficial crop Pine); assay type: functional; conditions: 48 h; how it was run: as §1
# Caenorhabditis elegans = assay: Nematicidal activity against Caenorhabditis elegans assessed as mortality; assay type: functional
# Phytophthora infestans [6] = assay: In vivo antifungal activity against Phytophthora infestans zoospores infected tomato seedlings assessed as control of tomato late blight disease development at 2 ug/ml treated 1 day before spore inoculation measured 3 days after inoculation; assay type: functional
# How it was run: (§3)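 Potted seedlings sprayed to runoff with material dissolved in MeOH and diluted in 0.025% Tween 20 (5% MeOH); controls got the Tween/MeOH solution alone. Inoculated with spores or mycelial suspension 1 day later. Infected leaf or sheath area rated 3–7 days after inoculation; % control = 100(A−B)/A. Randomized complete block design, three replicates, run in duplicate; Tukey HSD.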
# Phytophthora infestans [7] = assay: In vivo antifungal activity against Phytophthora infestans zoospores infected tomato seedlings assessed as control of tomato late blight disease development at 10 ug/ml treated 1 day before spore inoculation measured 3 days after inoculation; assay type: functional; how it was run: as §3
# Colletotrichum coccodes [8] = assay: In vivo antifungal activity against Colletotrichum coccodes infected red pepper seedlings assessed as control of red pepper anthracnose development at 500 ug/ml treated 1 day before spore inoculation measured 3-7 days after inoculation; assay type: functional; how it was run: as §3
# Pyricularia oryzae [9] = assay: In vivo antifungal activity against Magnaporthe oryzae infected rice seedlings assessed as control of rice blast disease development at 125 ug/ml treated 1 day before spore inoculation measured 3-7 days after inoculation; assay type: functional; how it was run: as §3
# Blumeria hordei [10] = assay: In vivo antifungal activity against Blumeria graminis f. sp. hordei infected barley seedlings assessed as control of barley powdery mildew disease development at 500 ug/ml treated 1 day before spore inoculation measured 3-7 days after inoculation; assay type: functional; how it was run: as §3
# Pyricularia oryzae [11] = assay: In vivo antifungal activity against Magnaporthe oryzae infected rice seedlings assessed as control of rice blast disease development at 250 ug/ml treated 1 day before spore inoculation measured 3-7 days after inoculation; assay type: functional; how it was run: as §3
# Phytophthora infestans [12] = assay: Antifungal activity against Phytophthora infestans assessed as inhibition of sporangium germination incubated at 20 degC for 24 hr by light microscopy; assay type: functional, organism-based
# How it was run: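 Sporangium germination: compounds serially diluted in MeOH (12500 to 391 μg/mL as stock series), sporangia incubated 24 h at 20 °C. About 100 sporangia per replicate scored for germination by light microscope. Experiment repeated, mean ± SD. IC50 by probit.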
# Puccinia recondita [13] = assay: In vivo antifungal activity against Puccinia recondita infected wheat seedlings assessed as reduction in wheat leaf rust disease symptoms development at 500 ug/ml treated 1 day before spore inoculation measured 7 days after inoculation; assay type: functional; design: scale not given: the % may be the effect or the level left; how it was run: as §3
# Blumeria hordei [14] = assay: In vivo antifungal activity against Blumeria graminis f. sp. hordei infected barley seedlings assessed as control of barley powdery mildew disease development at 125 ug/ml treated 1 day before spore inoculation measured 3-7 days after inoculation; assay type: functional; how it was run: as §3
# Phytophthora infestans [15] = assay: Antifungal activity against Phytophthora infestans assessed as inhibition of zoospore germination incubated in the dark at 20 degC for 24 hr by light microscopy; assay type: functional, organism-based
# How it was run: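 Zoospores released by chilling sporangia 1 h at 4 °C, then filtered to remove sporangia. Test solution in MeOH mixed 1:100 with the suspension (1% MeOH control), loaded onto hole-slide glasses and kept humid at 20 °C for 24 h in the dark. Germinated cells counted per hole by light microscope. Experiment repeated, mean ± SD.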
# Botrytis cinerea [16] = assay: In vivo antifungal activity against Botryotinia fuckeliana infected in tomato seedlings assessed as control of tomato gray mold disease development at 125 ug/ml treated 1 day before spore inoculation measured 3-7 days after inoculation; assay type: functional; how it was run: as §3
# Rhizoctonia solani [17] = assay: In vivo antifungal activity against Rhizoctonia solani infected rice seedlings assessed as control of rice sheath blight disease development at 250 ug/ml treated 1 day before spore inoculation measured 3-7 days after inoculation; assay type: functional; how it was run: as §3
# Blumeria hordei [18] = assay: In vivo antifungal activity against Blumeria graminis f. sp. hordei infected barley seedlings assessed as control of barley powdery mildew disease development at 250 ug/ml treated 1 day before spore inoculation measured 3-7 days after inoculation; assay type: functional; how it was run: as §3
# Puccinia recondita [19] = assay: In vivo antifungal activity against Puccinia recondita infected wheat seedlings assessed as reduction in wheat leaf rust disease symptoms development at 125 ug/ml treated 1 day before spore inoculation measured 7 days after inoculation; assay type: functional; design: scale not given: the % may be the effect or the level left; how it was run: as §3
# Puccinia recondita [20] = assay: In vivo antifungal activity against Puccinia recondita infected wheat seedlings assessed as reduction in wheat leaf rust disease symptoms development at 250 ug/ml treated 1 day before spore inoculation measured 7 days after inoculation; assay type: functional; design: scale not given: the % may be the effect or the level left; how it was run: as §3
# Pyricularia oryzae [21] = assay: In vivo antifungal activity against Magnaporthe oryzae infected rice seedlings assessed as control of rice blast disease development at 500 ug/ml treated 1 day before spore inoculation measured 3-7 days after inoculation; assay type: functional; how it was run: as §3
# Phytophthora infestans [22] = assay: In vivo antifungal activity against Phytophthora infestans zoospores infected tomato seedlings assessed as control of tomato late blight disease development treated 1 day before spore inoculation measured 3 days after inoculation; assay type: functional, organism-based; how it was run: as §3
# Meloidogyne incognita [23] = assay: Nematicidal activity against second juvenile stage (J2) of Meloidogyne incognita (root-knot nematode) assessed as mortality at 11 ug/ml incubated in the dark at 28 degC within 2 hr by light microscopy (benficial crop Tomato); assay type: functional
# Rhizoctonia solani [24] = assay: In vivo antifungal activity against Rhizoctonia solani infected rice seedlings assessed as control of rice sheath blight disease development at 500 ug/ml treated 1 day before spore inoculation measured 3-7 days after inoculation; assay type: functional; how it was run: as §3
# Botrytis cinerea [25] = assay: In vivo antifungal activity against Botryotinia fuckeliana infected in tomato seedlings assessed as control of tomato gray mold disease development at 250 ug/ml treated 1 day before spore inoculation measured 3-7 days after inoculation; assay type: functional; how it was run: as §3
# Phytophthora infestans [26] = assay: Antifungal activity against Phytophthora infestans assessed as inhibition of radial mycelial growth at 11.11 to 900 ug/ml incubated at 20 degC for 5 to 7 days by poison plate assay; assay type: functional
# How it was run: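 Poison-plate assay: material in MeOH added 1:100 to V8-agar at 50 °C, 2 mL per well of six-well plates, centre-inoculated with a 5 mm plug from the colony margin. Incubated at 20 °C until control growth reached the edge. Controls were 1% MeOH. Read as % inhibition of radial growth. Two runs, four replicates each. IC50 by probit.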
# Rhizoctonia solani [27] = assay: In vivo antifungal activity against Rhizoctonia solani infected rice seedlings assessed as control of rice sheath blight disease development at 125 ug/ml treated 1 day before spore inoculation measured 3-7 days after inoculation; assay type: functional; how it was run: as §3
# Botrytis cinerea [28] = assay: In vivo antifungal activity against Botryotinia fuckeliana infected in tomato seedlings assessed as control of tomato gray mold disease development at 500 ug/ml treated 1 day before spore inoculation measured 3-7 days after inoculation; assay type: functional; how it was run: as §3
# Colletotrichum coccodes [29] = assay: In vivo antifungal activity against Colletotrichum coccodes infected red pepper seedlings assessed as control of red pepper anthracnose development at 250 ug/ml treated 1 day before spore inoculation measured 3-7 days after inoculation; assay type: functional; how it was run: as §3
# Colletotrichum coccodes [30] = assay: In vivo antifungal activity against Colletotrichum coccodes infected red pepper seedlings assessed as control of red pepper anthracnose development at 125 ug/ml treated 1 day before spore inoculation measured 3-7 days after inoculation; assay type: functional; how it was run: as §3
# Phytophthora infestans [31] = assay: In vivo antifungal activity against Phytophthora infestans zoospores infected tomato seedlings assessed as control of tomato late blight disease development at 3.9 ug/ml treated 1 day before spore inoculation measured 3 days after inoculation; assay type: functional; how it was run: as §3
# Puccinia recondita [32] = assay: In vivo antifungal activity against Puccinia recondita infected wheat seedlings assessed as reduction in wheat leaf rust disease symptoms development at 50 to 300 ug/ml treated 1 day before spore inoculation measured 7 days after inoculation; assay type: functional, organism-based; how it was run: as §3
SMILES,mortality [1],LC50 (Meloidogyne incognita [2]),LC50 (Meloidogyne incognita [3]),LC50 (Meloidogyne incognita [4]),LC50 [5],Activity (Colletotrichum coccodes [8]),Activity (Pyricularia oryzae [9]),Activity (Blumeria hordei [10]),Activity (Pyricularia oryzae [11]),IC50 (Phytophthora infestans [12]),inhibition (Phytophthora infestans [12]),Activity (Blumeria hordei [14]),IC50 (Phytophthora infestans [15]),inhibition (Phytophthora infestans [15]),Activity (Botrytis cinerea [16]),Activity (Rhizoctonia solani [17]),Activity (Blumeria hordei [18]),Activity (Pyricularia oryzae [21]),Activity (Phytophthora infestans [22]),Activity (Rhizoctonia solani [24]),also measured
CCCCCCCCCC[C@@H](O)[C@H]1CC[C@H]([C@H]2CC[C@H]([C@H](O)CCCCCCCCCC[C@@H](O)CC3=C[C@H](C)OC3=O)O2)O1 [REL-SQUAMOCIN-H],100%,> 100 µg/mL,71.2 µg/mL,24.3 µg/mL,0.012 µg/mL,–,–,–,–,–,–,–,–,–,–,–,–,–,–,–,LD100 (Caenorhabditis elegans): 0.1 ppm
COc1ccc(C(=CC(=O)N2CCOCC2)c2ccc(Cl)cc2)cc1OC [DIMETHOMORPH],–,–,–,–,–,–,–,–,–,–,–,–,–,–,–,–,–,–,–,–,Activity (Phytophthora infestans [6]): 85%; Activity (Phytophthora infestans [7]): 100%
CCCCCCCCCC[C@H](O)[C@H]1CC[C@H]([C@H]2CC[C@H]([C@H](O)CCCCCCCCCC[C@@H](O)CC3=C[C@H](C)OC3=O)O2)O1 (relative stereo) [REL-SQUAMOCIN-G],100%,0.864 µg/mL,0.339 µg/mL,0.287 µg/mL,0.008 µg/mL,0%,12.5%,0%,18.8%,1.43 µg/mL,Dose-dependent effect,0%,1.92 µg/mL,Dose-dependent effect,20%,0%,25%,18.8%,Dose-dependent effect,0%,Activity (Puccinia recondita [13]): 0%; Activity (Puccinia recondita [19]): 0%; Activity (Puccinia recondita [20]): 0%; mortality at 11 µg/mL (Meloidogyne incognita [23]): 100%; Activity (Botrytis cinerea [25]): 20%; growth inhibition (GI) (Phytophthora infestans [26]): 31%; Activity (Rhizoctonia solani [27]): 11.8%; Activity (Botrytis cinerea [28]): 0%; Activity (Colletotrichum coccodes [29]): 0%
CCCCCC[C@H](O)CCC[C@H](O)[C@H]1CC[C@H]([C@H](O)CC[C@H](O)[C@@H]2CC[C@@H](CCCCCCCCCC3=C[C@H](C)OC3=O)O2)O1 (relative stereo) [SQUAMOSTATIN A],100%,–,–,–,0.048 µg/mL,0%,50%,0%,31.3%,2.09 µg/mL,Dose-dependent effect,0%,1.89 µg/mL,Dose-dependent effect,10%,11.8%,0%,37.5%,Dose-dependent effect,11.8%,Activity (Colletotrichum coccodes [30]): 20%; Activity (Phytophthora infestans [31]): >70%; Activity (Puccinia recondita [32]): Active; Activity (Botrytis cinerea [25]): 10%; growth inhibition (GI) (Phytophthora infestans [26]): 31%; Activity (Rhizoctonia solani [27]): 0%; Activity (Botrytis cinerea [28]): 10%; Activity (Colletotrichum coccodes [29]): 40%
